From ChEMBL document CHEMBL5661979, “Pharmacological inhibition of BMK1 suppresses tumor growth through promyelocytic leukemia protein” (Cancer Cell, 2010) come the findings set out here.

Each structure is given as a SMILES string. pIC50: −log10 of the molar value. Where only a bound is given, the exact number is not on record here.

Assay [1] has as its target Cyclin-dependent kinase 2 (Homo sapiens, UniProt P24941). The experiment in a line: Inhibition of CDK2 K2 site in human HeLa cells lysate pre incubated for 15 mins followed by ATP acyl phosphate probe addition and measured after 10 mins by LC-MS/MS analysis. Type of assay: subcellular. The method in brief: (§1)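 KiNativ profiling in HeLa lysate (5 mg/mL total protein). Lysate incubated 15 min with inhibitor at 50, 10, 2, 0.8 or 0 μM. ATP or ADP acylphosphate probe then added (5 μM final) and reacted 10 min. Reaction stopped with urea and analysed by targeted MS, using up to four fragment ions per kinase peptide-probe conjugate. % inhibition taken against untreated lysate. Run in duplicate.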

Assay [2] has as its target Cyclin-dependent kinase 5 (Homo sapiens, UniProt Q00535). Kind of assay: Inhibition of CDK5 in human HeLa cells lysate pre incubated for 15 mins followed by ATP acyl phosphate probe addition and measured after 10 mins by LC-MS/MS analysis. Type of assay: subcellular. The gist of the method: as §1
In assay [3] the target is Serine/threonine-protein kinase tousled-like 2 (Homo sapiens, UniProt Q86UE8). The experiment in a line: Inhibition of TLK2 in human HeLa cells lysate at 50 uM pre incubated for 15 mins followed by ADP acyl phosphate probe addition and measured after 10 mins by LC-MS/MS analysis relative to control. The format is subcellular. As to conditions: time 25.0 min.
The target in assay [4] is Dual specificity mitogen-activated protein kinase kinase 1 (Homo sapiens, UniProt Q02750). Kind of assay: Inhibition of MAP2K1 in human HeLa cells lysate pre incubated for 15 mins followed by ATP acyl phosphate probe addition and measured after 10 mins by LC-MS/MS analysis. Type of assay: subcellular.
The nature of assay [5]: Inhibition of HGK/MINK/TNIK in human HeLa cells lysate at 10 uM pre incubated for 15 mins followed by ATP acyl phosphate probe addition and measured after 10 mins by LC-MS/MS analysis relative to control. The settings on record: 25 min, condition cancer.
For assay [6], the target named is Tyrosine-protein kinase Lyn (Homo sapiens, UniProt P07948). Kind of assay: Inhibition of LYN in human HeLa cells lysate at 2 uM pre incubated for 15 mins followed by ATP acyl phosphate probe addition and measured after 10 mins by LC-MS/MS analysis relative to control. The settings on record: time 25.0 min. The format is subcellular.
A short description of assay [7]: Inhibition of SRPK1/2 in human HeLa cells lysate at 10 uM pre incubated for 15 mins followed by ADP acyl phosphate probe addition and measured after 10 mins by LC-MS/MS analysis relative to control. The settings on record: 25 min, condition cancer.
Assay [8] addresses 1-phosphatidylinositol 3-phosphate 5-kinase (Homo sapiens, UniProt Q9Y2I7). The experiment in a line: Inhibition of PIP5K3 in human HeLa cells lysate pre incubated for 15 mins followed by ATP acyl phosphate probe addition and measured after 10 mins by LC-MS/MS analysis. Type of assay: subcellular.
Assay [9] concerns the target Serine/threonine-protein kinase DCLK2 (Homo sapiens) (UniProt Q8N568). The experiment in a line: Inhibition of DCAMKL2 (unknown origin) assessed as remaining activity at 10 uM by ATP-competition binding assay relative to control.
For the next assay, the target named is RPS6KA1/RPS6KA2/RPS6KA3 (Homo sapiens, UniProt P51812+Q15349+Q15418). Kind of assay: Inhibition of RSK1/2/3 in human HeLa cells lysate at 2 uM pre incubated for 15 mins followed by ADP acyl phosphate probe addition and measured after 10 mins by LC-MS/MS analysis relative to control. The format is subcellular. As to conditions: time 25.0 min.
Assay [10] has as its target Calcium/calmodulin-dependent protein kinase type 1D (Homo sapiens, UniProt Q8IU85). Kind of assay: Inhibition of CAMK1d in human HeLa cells lysate pre incubated for 15 mins followed by ADP acyl phosphate probe addition and measured after 10 mins by LC-MS/MS analysis. Type of assay: subcellular. The method in brief:
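KiNativ-type profiling in HeLa lysate (5 mg/mL total protein). Lysate preincubated 15 min with inhibitor at 50, 10, 2, 0.8 or 0 μM, then ATP or ADP acylphosphate probe added (5 μM final) for 10 min. Reaction stopped with urea and analysed by targeted MS, using up to four fragment ions per kinase peptide-probe conjugate. % inhibition calculated against untreated lysate. Duplicate reactions.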

The target in assay [11] is T1, Interleukin-1 receptor-associated kinase 4 (Homo sapiens) (UniProt Q9NWZ3).
T1 sequence (whole entry): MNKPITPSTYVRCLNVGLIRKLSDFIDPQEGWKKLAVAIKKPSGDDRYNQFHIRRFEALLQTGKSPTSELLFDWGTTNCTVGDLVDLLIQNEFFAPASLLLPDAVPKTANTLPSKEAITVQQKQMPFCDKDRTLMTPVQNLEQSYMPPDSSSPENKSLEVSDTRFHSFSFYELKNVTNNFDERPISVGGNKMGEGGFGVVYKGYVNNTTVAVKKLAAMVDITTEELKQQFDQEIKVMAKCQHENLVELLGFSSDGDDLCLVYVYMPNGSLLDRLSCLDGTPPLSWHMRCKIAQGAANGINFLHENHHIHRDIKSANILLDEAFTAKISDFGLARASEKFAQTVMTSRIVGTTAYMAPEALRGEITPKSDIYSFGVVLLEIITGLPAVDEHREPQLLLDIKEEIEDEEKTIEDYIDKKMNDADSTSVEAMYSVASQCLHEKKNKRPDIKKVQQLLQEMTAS
The experiment in a line: Inhibition of IRAK4 in human HeLa cells lysate at 2 uM pre incubated for 15 mins followed by ATP acyl phosphate probe addition and measured after 10 mins by LC-MS/MS analysis relative to control. Type of assay: subcellular. The settings on record: time 25.0 min.

Assay [12] addresses Ephrin type-B receptor 4 (Homo sapiens) (UniProt P54760). Kind of assay: Inhibition of EphB4 in human HeLa cells lysate at 2 uM pre incubated for 15 mins followed by ATP acyl phosphate probe addition and measured after 10 mins by LC-MS/MS analysis relative to control. The format is subcellular. The settings on record: time 25.0 min.
Assay [13] is described as follows: Inhibition of MAP3K2/MAP3K3 in human HeLa cells lysate pre incubated for 15 mins followed by ATP acyl phosphate probe addition and measured after 10 mins by LC-MS/MS analysis. Type of assay: subcellular.
The target in assay [14] is p38 delta/gamma (Homo sapiens) (UniProt O15264+P53778). Kind of assay: Inhibition of p38d/p38g in human HeLa cells lysate at 2 uM pre incubated for 15 mins followed by ATP acyl phosphate probe addition and measured after 10 mins by LC-MS/MS analysis relative to control. Type of assay: subcellular. The settings on record: time 25.0 min.
Assay [15] has as its target Mitogen-activated protein kinase 3 (Homo sapiens, UniProt P27361). Kind of assay: Inhibition of ERK1 in human HeLa cells lysate pre incubated for 15 mins followed by ADP acyl phosphate probe addition and measured after 10 mins by LC-MS/MS analysis. Type of assay: subcellular.

RPS6KA1/RPS6KA2/RPS6KA3, sequence (P51812 whole entry, looked up): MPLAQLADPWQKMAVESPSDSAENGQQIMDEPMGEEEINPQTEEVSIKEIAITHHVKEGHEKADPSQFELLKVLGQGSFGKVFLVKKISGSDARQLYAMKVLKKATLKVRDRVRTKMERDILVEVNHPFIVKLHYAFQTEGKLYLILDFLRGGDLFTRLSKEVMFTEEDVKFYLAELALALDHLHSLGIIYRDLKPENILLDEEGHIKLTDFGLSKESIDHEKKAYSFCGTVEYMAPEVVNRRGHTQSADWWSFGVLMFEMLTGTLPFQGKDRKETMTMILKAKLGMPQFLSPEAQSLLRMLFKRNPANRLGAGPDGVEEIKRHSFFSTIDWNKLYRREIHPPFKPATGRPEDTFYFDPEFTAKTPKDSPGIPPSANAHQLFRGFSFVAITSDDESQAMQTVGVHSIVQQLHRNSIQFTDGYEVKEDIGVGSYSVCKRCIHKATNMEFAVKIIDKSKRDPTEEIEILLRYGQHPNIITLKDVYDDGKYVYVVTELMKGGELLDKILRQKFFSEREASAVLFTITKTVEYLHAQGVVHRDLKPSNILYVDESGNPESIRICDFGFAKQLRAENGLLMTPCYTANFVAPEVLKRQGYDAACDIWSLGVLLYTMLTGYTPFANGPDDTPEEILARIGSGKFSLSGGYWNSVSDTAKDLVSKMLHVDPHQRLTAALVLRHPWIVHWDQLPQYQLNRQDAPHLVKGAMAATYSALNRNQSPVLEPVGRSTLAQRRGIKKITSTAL
RPS6KA1/RPS6KA2/RPS6KA3, sequence (Q15349 whole entry, looked up): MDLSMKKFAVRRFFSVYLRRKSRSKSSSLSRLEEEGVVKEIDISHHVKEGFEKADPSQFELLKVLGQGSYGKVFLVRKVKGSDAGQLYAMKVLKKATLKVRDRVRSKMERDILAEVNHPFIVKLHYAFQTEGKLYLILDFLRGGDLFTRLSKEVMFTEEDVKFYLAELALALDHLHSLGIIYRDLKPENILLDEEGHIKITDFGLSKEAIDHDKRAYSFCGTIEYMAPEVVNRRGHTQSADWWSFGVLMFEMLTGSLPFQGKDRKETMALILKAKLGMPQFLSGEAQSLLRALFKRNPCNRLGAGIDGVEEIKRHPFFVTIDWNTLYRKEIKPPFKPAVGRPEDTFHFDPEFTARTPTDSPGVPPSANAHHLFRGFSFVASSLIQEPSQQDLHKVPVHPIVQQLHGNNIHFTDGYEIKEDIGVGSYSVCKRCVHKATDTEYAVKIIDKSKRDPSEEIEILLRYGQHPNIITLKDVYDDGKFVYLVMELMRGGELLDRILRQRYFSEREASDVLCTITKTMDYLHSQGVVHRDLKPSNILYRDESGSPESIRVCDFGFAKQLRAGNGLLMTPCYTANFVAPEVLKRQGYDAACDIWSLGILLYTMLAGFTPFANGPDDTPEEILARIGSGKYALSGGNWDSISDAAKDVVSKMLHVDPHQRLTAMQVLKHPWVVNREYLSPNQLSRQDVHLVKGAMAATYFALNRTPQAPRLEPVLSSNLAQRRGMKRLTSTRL
RPS6KA1/RPS6KA2/RPS6KA3, sequence (Q15418 whole entry, looked up): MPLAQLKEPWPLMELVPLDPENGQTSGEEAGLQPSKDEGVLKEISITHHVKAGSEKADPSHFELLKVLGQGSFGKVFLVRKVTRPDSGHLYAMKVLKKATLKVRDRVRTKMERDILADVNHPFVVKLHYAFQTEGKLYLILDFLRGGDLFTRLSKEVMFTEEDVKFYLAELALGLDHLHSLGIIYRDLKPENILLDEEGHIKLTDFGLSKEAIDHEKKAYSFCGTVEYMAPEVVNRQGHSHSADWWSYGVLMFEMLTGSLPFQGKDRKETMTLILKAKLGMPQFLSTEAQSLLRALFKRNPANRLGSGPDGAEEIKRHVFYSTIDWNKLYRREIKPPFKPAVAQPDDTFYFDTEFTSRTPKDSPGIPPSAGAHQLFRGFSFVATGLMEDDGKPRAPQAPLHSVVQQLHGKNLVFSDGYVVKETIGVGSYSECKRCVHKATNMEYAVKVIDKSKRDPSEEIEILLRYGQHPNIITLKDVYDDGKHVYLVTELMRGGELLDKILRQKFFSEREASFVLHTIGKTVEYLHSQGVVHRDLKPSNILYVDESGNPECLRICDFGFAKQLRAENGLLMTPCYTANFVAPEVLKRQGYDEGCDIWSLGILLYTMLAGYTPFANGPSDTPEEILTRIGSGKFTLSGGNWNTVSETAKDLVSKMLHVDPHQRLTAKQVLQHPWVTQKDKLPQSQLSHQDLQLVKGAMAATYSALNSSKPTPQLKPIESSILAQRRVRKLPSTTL
1-phosphatidylinositol 3-phosphate 5-kinase, sequence (Q9Y2I7 whole entry): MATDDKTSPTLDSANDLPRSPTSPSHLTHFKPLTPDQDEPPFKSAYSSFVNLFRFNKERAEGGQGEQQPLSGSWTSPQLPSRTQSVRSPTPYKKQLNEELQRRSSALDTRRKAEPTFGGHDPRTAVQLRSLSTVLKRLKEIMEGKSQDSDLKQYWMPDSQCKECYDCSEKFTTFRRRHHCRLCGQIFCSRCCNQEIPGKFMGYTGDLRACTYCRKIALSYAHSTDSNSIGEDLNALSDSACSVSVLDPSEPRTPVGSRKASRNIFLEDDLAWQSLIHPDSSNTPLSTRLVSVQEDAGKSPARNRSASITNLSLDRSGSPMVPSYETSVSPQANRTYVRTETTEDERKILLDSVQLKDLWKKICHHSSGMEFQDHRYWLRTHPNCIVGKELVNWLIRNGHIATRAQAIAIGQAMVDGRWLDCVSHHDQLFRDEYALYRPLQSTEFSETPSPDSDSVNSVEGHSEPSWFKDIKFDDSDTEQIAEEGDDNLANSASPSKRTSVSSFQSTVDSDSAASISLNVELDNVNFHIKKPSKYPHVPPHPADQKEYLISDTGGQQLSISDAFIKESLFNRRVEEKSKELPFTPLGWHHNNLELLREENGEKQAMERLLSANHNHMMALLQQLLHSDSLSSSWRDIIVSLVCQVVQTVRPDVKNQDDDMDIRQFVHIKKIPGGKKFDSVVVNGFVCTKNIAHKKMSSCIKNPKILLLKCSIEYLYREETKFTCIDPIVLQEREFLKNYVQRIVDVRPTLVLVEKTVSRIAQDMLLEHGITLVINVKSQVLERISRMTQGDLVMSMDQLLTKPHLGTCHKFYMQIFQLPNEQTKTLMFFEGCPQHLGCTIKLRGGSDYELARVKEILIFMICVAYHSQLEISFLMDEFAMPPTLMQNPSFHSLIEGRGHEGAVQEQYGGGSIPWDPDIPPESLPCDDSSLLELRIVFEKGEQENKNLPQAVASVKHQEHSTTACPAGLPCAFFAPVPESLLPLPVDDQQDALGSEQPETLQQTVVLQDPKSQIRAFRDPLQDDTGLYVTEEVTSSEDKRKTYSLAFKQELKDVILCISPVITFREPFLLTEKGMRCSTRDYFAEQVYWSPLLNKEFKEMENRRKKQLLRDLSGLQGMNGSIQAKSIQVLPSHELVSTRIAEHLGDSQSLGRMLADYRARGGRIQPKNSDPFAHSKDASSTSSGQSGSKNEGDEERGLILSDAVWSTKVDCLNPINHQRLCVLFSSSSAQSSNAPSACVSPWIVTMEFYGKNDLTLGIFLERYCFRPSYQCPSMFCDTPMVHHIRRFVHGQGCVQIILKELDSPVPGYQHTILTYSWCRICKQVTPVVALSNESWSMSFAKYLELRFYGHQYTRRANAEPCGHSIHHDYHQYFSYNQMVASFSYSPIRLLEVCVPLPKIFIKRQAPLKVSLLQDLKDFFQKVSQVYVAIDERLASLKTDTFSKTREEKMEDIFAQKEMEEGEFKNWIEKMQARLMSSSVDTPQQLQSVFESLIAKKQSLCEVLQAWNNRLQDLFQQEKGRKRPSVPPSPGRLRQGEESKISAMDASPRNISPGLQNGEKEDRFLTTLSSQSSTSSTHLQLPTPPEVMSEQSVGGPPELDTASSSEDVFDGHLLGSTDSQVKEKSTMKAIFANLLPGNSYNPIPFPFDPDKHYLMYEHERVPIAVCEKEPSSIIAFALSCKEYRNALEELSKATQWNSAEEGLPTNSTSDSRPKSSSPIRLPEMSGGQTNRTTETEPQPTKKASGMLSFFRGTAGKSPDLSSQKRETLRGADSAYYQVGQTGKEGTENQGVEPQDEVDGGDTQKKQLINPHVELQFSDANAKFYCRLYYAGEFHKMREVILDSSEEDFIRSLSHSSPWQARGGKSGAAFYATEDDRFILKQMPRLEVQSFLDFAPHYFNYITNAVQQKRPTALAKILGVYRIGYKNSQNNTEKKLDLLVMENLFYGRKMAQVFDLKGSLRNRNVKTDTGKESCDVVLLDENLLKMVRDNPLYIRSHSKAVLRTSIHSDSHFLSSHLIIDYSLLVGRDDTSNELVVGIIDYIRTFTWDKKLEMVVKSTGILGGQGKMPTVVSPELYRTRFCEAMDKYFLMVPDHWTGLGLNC
Cyclin-dependent kinase 5, sequence (Q00535 whole entry): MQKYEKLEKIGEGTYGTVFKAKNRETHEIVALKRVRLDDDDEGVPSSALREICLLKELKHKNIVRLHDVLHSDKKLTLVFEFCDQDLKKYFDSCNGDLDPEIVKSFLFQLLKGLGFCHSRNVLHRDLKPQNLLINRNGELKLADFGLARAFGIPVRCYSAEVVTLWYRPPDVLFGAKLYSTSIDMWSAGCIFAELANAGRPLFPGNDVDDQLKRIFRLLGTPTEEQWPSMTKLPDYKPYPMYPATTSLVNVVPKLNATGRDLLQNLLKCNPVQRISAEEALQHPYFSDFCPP
Dual specificity mitogen-activated protein kinase kinase 1, sequence (Q02750 whole entry): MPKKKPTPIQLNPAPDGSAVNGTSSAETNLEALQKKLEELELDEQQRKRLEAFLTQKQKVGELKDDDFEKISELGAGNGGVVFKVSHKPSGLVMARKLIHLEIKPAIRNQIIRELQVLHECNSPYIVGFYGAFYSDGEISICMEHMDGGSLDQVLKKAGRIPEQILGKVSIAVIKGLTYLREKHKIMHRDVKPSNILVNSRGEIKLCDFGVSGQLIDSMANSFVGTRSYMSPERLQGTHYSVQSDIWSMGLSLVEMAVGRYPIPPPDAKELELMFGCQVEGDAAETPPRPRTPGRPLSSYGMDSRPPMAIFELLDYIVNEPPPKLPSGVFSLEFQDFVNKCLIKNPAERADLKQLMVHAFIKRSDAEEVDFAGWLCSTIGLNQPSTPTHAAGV

For `CCOc1cc(N2CCC(O)CC2)ccc1Nc1ncc2c(n1)N(C)c1ccccc1C(=O)N2C`, the pIC50 in [1], in assay [2], in [4], in assay [8], in assay [10] and in [13] was under 4.30 throughout. In addition, the pIC50 in [15] is under 4.30. In addition, the inhibition was -2.4% in [3]; -6.3% in assay [6]; 9.4% on RPS6KA1/RPS6KA2/RPS6KA3; 6.7% in assay [11]; -5.4% in [12]; 100% in assay [14]. The values for the inhibition at 10 µM in assay [5] and in [7] were -6.3% and -8.1%, respectively. Also, the Activity in [9] was 0.65%.

The pIC50 is the IC50 on a negative log10 scale, so that one unit is a factor of ten. In general, inhibition refers to the drop in the measured response relative to a control, in per cent.
